Test system: Fibroblast
Experiment: Multiplex assay against human fibroblast
Assay type: toxicity, cell-based
Procedure, shortened: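 With compound added, live cells were imaged on a CQ1 microscope at 37°C and 5% CO2; staining with Hoechst33342, BioTracker Green Microtubule Cytoskeleton Dye, MitoTracker Red and Annexin V Alexa Fluor 680 had been done at seeding. The CellPathfinder machine-learning gating scheme split cells into Hoechst high-intensity objects or normal cells, normal cells into healthy, pyknosed or fragmented nuclei, and pyknosed cells into mitotic or apoptotic. The tubulin, mitochondrial-mass and membrane-permeability phenotypes are per cents of healthy-nucleus cells.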

[1] = 12 h, 1 µM, compound concentration 1 uM, replicate 1
[2] = 12 h, 1 µM, compound concentration 1 uM, replicate 2
[3] = 12 h, 10 µM, compound concentration 10 uM, replicate 1
[4] = 12 h, 10 µM, compound concentration 10 uM, replicate 2
[5] = 24 h, 1 µM, compound concentration 1 uM, replicate 1
[6] = 24 h, 1 µM, compound concentration 1 uM, replicate 2
[7] = 24 h, 10 µM, compound concentration 10 uM, replicate 1
[8] = 24 h, 10 µM, compound concentration 10 uM, replicate 2
[9] = 48 h, 1 µM, compound concentration 1 uM, replicate 1
[10] = 48 h, 1 µM, compound concentration 1 uM, replicate 2
[11] = 48 h, 10 µM, compound concentration 10 uM, replicate 1
[12] = 48 h, 10 µM, compound concentration 10 uM, replicate 2

Cc1sc2c(c1C)C(c1ccc(Cl)cc1)=N[C@H](CC(=O)OC(C)(C)C)c1nnc(C)n1-2
Population Apoptotic (%) [1]: 43%
Population Fragmented Nuclei (%) [1]: 15%
Population Healthy Nuclei (%) [1]: 62%
Population Hoechst High Intensity Objects (%) [1]: 2%
Population Membrane Permeable-Phenotype (%) [1]: 0%
Population Mitochondria Different-Phenotype (%) [1]: 5%
Population Mitotic Cells (%) [1]: 56%
Population Normal (%) [1]: 97%
Population Pyknosed Nuclei (%) [1]: 22%
Population Tubulin-Different-Phenotype (%) [1]: 30%
Total Cell Count [1]: 180
Population Apoptotic (%) [2]: 33%
Population Fragmented Nuclei (%) [2]: 26%
Population Healthy Nuclei (%) [2]: 51%
Population Hoechst High Intensity Objects (%) [2]: 5%
Population Membrane Permeable-Phenotype (%) [2]: 15%
Population Mitochondria Different-Phenotype (%) [2]: 10%
Population Mitotic Cells (%) [2]: 66%
Population Normal (%) [2]: 94%
Population Tubulin-Different-Phenotype (%) [2]: 46%
Total Cell Count [2]: 159
Population Apoptotic (%) [3]: 43%
Population Fragmented Nuclei (%) [3]: 19%
Population Healthy Nuclei (%) [3]: 55%
Population Hoechst High Intensity Objects (%) [3]: 7%
Population Membrane Permeable-Phenotype (%) [3]: 0%
Population Mitochondria Different-Phenotype (%) [3]: 15%
Population Mitotic Cells (%) [3]: 56%
Population Normal (%) [3]: 92%
Population Pyknosed Nuclei (%) [3]: 25%
Population Tubulin-Different-Phenotype (%) [3]: 90%
Total Cell Count [3]: 128
Population Apoptotic (%) [4]: 51%
Population Fragmented Nuclei (%) [4]: 30%
Population Healthy Nuclei (%) [4]: 39%
Population Hoechst High Intensity Objects (%) [4]: 5%
Population Membrane Permeable-Phenotype (%) [4]: 4%
Population Mitochondria Different-Phenotype (%) [4]: 20%
Population Mitotic Cells (%) [4]: 48%
Population Normal (%) [4]: 94%
Population Pyknosed Nuclei (%) [4]: 29%
Population Tubulin-Different-Phenotype (%) [4]: 95%
Total Cell Count [4]: 169
Population Apoptotic (%) [5]: 82%
Population Fragmented Nuclei (%) [5]: 17%
Population Healthy Nuclei (%) [5]: 60%
Population Hoechst High Intensity Objects (%) [5]: 2%
Population Membrane Permeable-Phenotype (%) [5]: 0%
Population Mitochondria Different-Phenotype (%) [5]: 2%
Population Mitotic Cells (%) [5]: 17%
Population Normal (%) [5]: 97%
Population Pyknosed Nuclei (%) [5]: 21%
Population Tubulin-Different-Phenotype (%) [5]: 29%
Total Cell Count [5]: 186
Population Apoptotic (%) [6]: 46%
Population Fragmented Nuclei (%) [6]: 29%
Population Healthy Nuclei (%) [6]: 50%
Population Hoechst High Intensity Objects (%) [6]: 6%
Population Membrane Permeable-Phenotype (%) [6]: 11%
Population Mitochondria Different-Phenotype (%) [6]: 5%
Population Mitotic Cells (%) [6]: 53%
Population Normal (%) [6]: 93%
Population Pyknosed Nuclei (%) [6]: 20%
Population Tubulin-Different-Phenotype (%) [6]: 51%
Total Cell Count [6]: 149
Population Apoptotic (%) [7]: 75%
Population Fragmented Nuclei (%) [7]: 16%
Population Healthy Nuclei (%) [7]: 69%
Population Hoechst High Intensity Objects (%) [7]: 8%
Population Membrane Permeable-Phenotype (%) [7]: 2%
Population Mitochondria Different-Phenotype (%) [7]: 19%
Population Mitotic Cells (%) [7]: 25%
Population Normal (%) [7]: 91%
Population Pyknosed Nuclei (%) [7]: 14%
Population Tubulin-Different-Phenotype (%) [7]: 76%
Total Cell Count [7]: 123
Population Apoptotic (%) [8]: 51%
Population Fragmented Nuclei (%) [8]: 26%
Population Healthy Nuclei (%) [8]: 45%
Population Hoechst High Intensity Objects (%) [8]: 4%
Population Membrane Permeable-Phenotype (%) [8]: 4%
Population Mitochondria Different-Phenotype (%) [8]: 26%
Population Mitotic Cells (%) [8]: 48%
Population Normal (%) [8]: 95%
Population Pyknosed Nuclei (%) [8]: 27%
Population Tubulin-Different-Phenotype (%) [8]: 87%
Total Cell Count [8]: 165
Population Apoptotic (%) [9]: 63%
Population Fragmented Nuclei (%) [9]: 19%
Population Healthy Nuclei (%) [9]: 66%
Population Hoechst High Intensity Objects (%) [9]: 5%
Population Membrane Permeable-Phenotype (%) [9]: 0%
Population Mitochondria Different-Phenotype (%) [9]: 2%
Population Mitotic Cells (%) [9]: 36%
Population Normal (%) [9]: 94%
Population Pyknosed Nuclei (%) [9]: 13%
Population Tubulin-Different-Phenotype (%) [9]: 28%
Total Cell Count [9]: 170
Population Apoptotic (%) [10]: 53%
Population Fragmented Nuclei (%) [10]: 29%
Population Healthy Nuclei (%) [10]: 49%
Population Membrane Permeable-Phenotype (%) [10]: 12%
Population Mitochondria Different-Phenotype (%) [10]: 10%
Population Mitotic Cells (%) [10]: 46%
Population Normal (%) [10]: 95%
Population Pyknosed Nuclei (%) [10]: 21%
Population Tubulin-Different-Phenotype (%) [10]: 69%
Total Cell Count [10]: 140
Population Apoptotic (%) [11]: 50%
Population Fragmented Nuclei (%) [11]: 21%
Population Healthy Nuclei (%) [11]: 66%
Population Hoechst High Intensity Objects (%) [11]: 1%
Population Membrane Permeable-Phenotype (%) [11]: 1%
Population Mitochondria Different-Phenotype (%) [11]: 13%
Population Mitotic Cells (%) [11]: 50%
Population Normal (%) [11]: 98%
Population Pyknosed Nuclei (%) [11]: 12%
Population Tubulin-Different-Phenotype (%) [11]: 70%
Total Cell Count [11]: 134
Population Apoptotic (%) [12]: 63%
Population Fragmented Nuclei (%) [12]: 35%
Population Healthy Nuclei (%) [12]: 51%
Population Membrane Permeable-Phenotype (%) [12]: 4%
Population Mitochondria Different-Phenotype (%) [12]: 9%
Population Mitotic Cells (%) [12]: 36%
Population Pyknosed Nuclei (%) [12]: 13%
Population Tubulin-Different-Phenotype (%) [12]: 88%
Total Cell Count [12]: 170
